Calls of active or inactive are those of the source. The calls are words filed in the database; no cut-off is given here.
How the values were obtained:
Type in all cases: functional, cell-based
[1] = system: MDA-MB-435; assay: Cytotoxicity against human MDA-MB-435 cells after 3 days by MTT assay
[2] = system: HCT-116; assay: Cytotoxicity against human HCT116 cells after 3 days by MTT assay
In short: (§1)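 HCT116 colon carcinoma cells were seeded at 1500 cells/well 24 h before treatment. They were exposed to threefold serial dilutions from 100 nM to 0.41 nM, with under 1% DMSO final (20 mM DMSO stocks), for 3 days. Growth was read by MTT absorbance at 540 nm. IC50 was taken as 50% growth inhibition relative to untreated controls, in triplicate.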

[3] = system: QG-56; assay: Cytotoxicity against human QG56 cells at 1.4 to 100 nM after 3 days by MTT assay
[4] = system: HCT-116; assay: Cytotoxicity against human HCT116 cells at 1.4 to 100 nM after 3 days by MTT assay; in short: as §1

Structure (SMILES)	IC50 ([1]; Homo sapiens, MDA-MB-435, 72 h) [nM]	IC50 ([2]; Homo sapiens, HCT-116, 72 h) [nM]	further results
COC1=C(C)C(=O)C2=C(C1=O)[C@@H]1[C@@H]3CC4=C(C(=O)C(OC)=C(C)C4=O)[C@H](COC(=O)C(C)C)N3[C@@H](C#N)[C@H](C2)N1C	10	22	
COC1=C(C)C(=O)C2=C(C1=O)[C@@H]1[C@@H]3CC4=C(C(=O)C(OC)=C(C)C4=O)[C@H](COC(=O)c4ccccc4)N3[C@@H](C#N)[C@H](C2)N1C	8.6	25	
COC1=C(C)C(=O)C2=C(C1=O)[C@@H]1[C@@H]3CC4=C(C(=O)C(OC)=C(C)C4=O)[C@H](COC(=O)C4CCCC4)N3[C@@H](C#N)[C@H](C2)N1C	30	93	
COC1=C(C)C(=O)C2=C(C1=O)[C@@H]1[C@@H]3CC4=C(C(=O)C(OC)=C(C)C4=O)[C@H](COC(=O)C4CC=CCC4)N3[C@@H](C#N)[C@H](C2)N1C (mixture of isomers)	27	43	
COC1=C(C)C(=O)C2=C(C1=O)[C@@H]1[C@@H]3CC4=C(C(=O)C(OC)=C(C)C4=O)[C@H](COC(=O)c4ccccc4OC)N3[C@@H](C#N)[C@H](C2)N1C	11	34	
COC1=C(C)C(=O)C2=C(C1=O)[C@@H]1[C@@H]3CC4=C(C(=O)C(OC)=C(C)C4=O)[C@H](COC(=O)c4cccnc4)N3[C@@H](C#N)[C@H](C2)N1C	3.5	7.9	
CC=C(C)C(=O)OC[C@H]1C2=C(C[C@H]3[C@H]4C5=C(C[C@@H]([C@H](C#N)N13)N4C)C(=O)C(C)=C(OC)C5=O)C(=O)C(C)=C(OC)C2=O [RENIERAMYCIN M]			IC50 ([1]; mda-mb-435): 11 nM; IC50 ([2]; hct-116): 34 nM
COC1=C(C)C(=O)C2=C(C1=O)[C@@H]1[C@@H]3CC4=C(C(=O)C(OC)=C(C)C4=O)[C@H](COC(=O)c4ccncc4)N3[C@@H](C#N)[C@H](C2)N1C	4.4	10	
COC1=C(C)C(=O)C2=C(C1=O)[C@@H]1[C@@H]3CC4=C(C(=O)C(OC)=C(C)C4=O)[C@H](COC(C)=O)N3[C@@H](O)[C@H](C2)N1C			Activity [3]: Active; Activity [4]: Active
COC1=C(C)C(=O)C2=C(C1=O)[C@@H]1[C@@H]3CC4=C(C(=O)C(OC)=C(C)C4=O)[C@H](COC(=O)CCCl)N3[C@@H](C#N)[C@H](C2)N1C	12	16	
COC1=C(C)C(=O)C2=C(C1=O)[C@@H]1[C@@H]3CC4=C(C(=O)C(OC)=C(C)C4=O)[C@H](COC(=O)c4ccc(Br)cc4)N3[C@@H](C#N)[C@H](C2)N1C	13	38	
CCC(C)C(=O)OC[C@H]1C2=C(C[C@H]3[C@H]4C5=C(C[C@@H]([C@H](C#N)N13)N4C)C(=O)C(C)=C(OC)C5=O)C(=O)C(C)=C(OC)C2=O (mixture of isomers)	12	33	
COC1=C(C)C(=O)C2=C(C1=O)[C@@H]1[C@@H]3CC4=C(C(=O)C(OC)=C(C)C4=O)[C@H](COC(=O)C4=CCCC4)N3[C@@H](C#N)[C@H](C2)N1C	13	33	
COC1=C(C)C(=O)C2=C(C1=O)[C@@H]1[C@@H]3CC4=C(C(=O)C(OC)=C(C)C4=O)[C@H](CO)N3[C@@H](C#N)[C@H](C2)N1C [JOURNNAMYCIN A]	290	130	Activity [3]: Active
COC1=C(C)C(=O)C2=C(C1=O)[C@@H]1[C@@H]3CC4=C(C(=O)C(OC)=C(C)C4=O)[C@H](COC(=O)c4cnc5ccccc5c4)N3[C@@H](C#N)[C@H](C2)N1C	3.8	10	
COC1=C(C)C(=O)C2=C(C1=O)[C@@H]1[C@@H]3CC4=C(C(=O)C(OC)=C(C)C4=O)[C@H](COC(=O)c4ccc5ccccc5n4)N3[C@@H](C#N)[C@H](C2)N1C	4.2	11	
COC1=C(C)C(=O)C2=C(C1=O)[C@@H]1[C@@H]3CC4=C(C(=O)C(OC)=C(C)C4=O)[C@H](COC(=O)C4=CCCCC4)N3[C@@H](C#N)[C@H](C2)N1C	29	49	
CCCCCC(=O)OC[C@H]1C2=C(C[C@H]3[C@H]4C5=C(C[C@@H]([C@H](C#N)N13)N4C)C(=O)C(C)=C(OC)C5=O)C(=O)C(C)=C(OC)C2=O	40	100	
COC1=C(C)C(=O)C2=C(C1=O)[C@@H]1[C@@H]3CC4=C(C(=O)C(OC)=C(C)C4=O)[C@H](COC(C)=O)N3[C@@H](C#N)[C@H](C2)N1C [CYANOJORUMYCIN]	1.4	3.2	
CCCC(=O)OC[C@H]1C2=C(C[C@H]3[C@H]4C5=C(C[C@@H]([C@H](C#N)N13)N4C)C(=O)C(C)=C(OC)C5=O)C(=O)C(C)=C(OC)C2=O	12	34	
C/C=C(/C)C(=O)OC[C@H]1C2=C(C[C@H]3[C@H]4C5=C(C[C@@H]([C@H](C#N)N13)N4C)C(=O)C(C)=C(OC)C5=O)C(=O)C(C)=C(OC)C2=O [RENIERAMYCIN M]			IC50 ([1]; mda-mb-435): 3.8 nM; IC50 ([2]; hct-116): 9.4 nM
COC1=C(C)C(=O)C2=C(C1=O)[C@@H]1[C@@H]3CC4=C(C(=O)C(OC)=C(C)C4=O)[C@H](COC(=O)c4ccc(OC)cc4)N3[C@@H](C#N)[C@H](C2)N1C	8.9	26	
COC1=C(C)C(=O)C2=C(C1=O)[C@@H]1[C@@H]3CC4=C(C(=O)C(OC)=C(C)C4=O)[C@H](COC(=O)C4CC=CC4)N3[C@@H](C#N)[C@H](C2)N1C	13	33	
COC1=C(C)C(=O)C2=C(C1=O)[C@@H]1[C@@H]3CC4=C(C(=O)C(OC)=C(C)C4=O)[C@H](COC=O)N3[C@@H](C#N)[C@H](C2)N1C	38	38	
COC1=C(C)C(=O)C2=C(C1=O)[C@@H]1[C@@H]3CC4=C(C(=O)C(OC)=C(C)C4=O)[C@H](COC(=O)c4ccccn4)N3[C@@H](C#N)[C@H](C2)N1C	1.4	3.3	
COC1=C(C)C(=O)C2=C(C1=O)[C@@H]1[C@@H]3CC4=C(C(=O)C(OC)=C(C)C4=O)[C@H](COC(=O)C=C(C)C)N3[C@@H](C#N)[C@H](C2)N1C	11	27	
COC1=C(C)C(=O)C2=C(C1=O)[C@@H]1[C@@H]3CC4=C(C(=O)C(OC)=C(C)C4=O)[C@H](COC(=O)c4ccc([N+](=O)[O-])cc4)N3[C@@H](C#N)[C@H](C2)N1C	9.4	26	
COC1=C(C)C(=O)C2=C(C1=O)[C@@H]1[C@@H]3CC4=C(C(=O)C(OC)=C(C)C4=O)[C@H](COC(=O)c4ccnc5ccccc45)N3[C@@H](C#N)[C@H](C2)N1C	4.1	10	
CCC(=O)OC[C@H]1C2=C(C[C@H]3[C@H]4C5=C(C[C@@H]([C@H](C#N)N13)N4C)C(=O)C(C)=C(OC)C5=O)C(=O)C(C)=C(OC)C2=O [JORUNNAMYCIN C]	4.2	11	Activity [3]: Active

Source: ChEMBL document CHEMBL1152942, “Chemistry of renieramycins. Part 8: synthesis and cytotoxicity evaluation of renieramycin M-jorunnamycin A analogues” (Bioorg Med Chem, 2009)
